Compound activity (PubChem)
The full list was thinned out, with hits kept by preference.
GASC1 inh: inhibitors of GASC-1 (KDM4C) histone demethylase, primary screen, biochemical, single concentration HTS; 96,000 tested, 0.15% active; AID 720574, 2013; inhibition, % at 12.5 µM; Lysine-specific demethylase 4C (Homo sapiens), Q9H3R0; GST-KDM4C 2-372, H3K9me3 peptide, LANCE TR-FRET;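 active = mean replicate inhibition above about 25%, with at least 55% of replicates also reaching it, limit read from the data, passing the limit was not always enough; inconclusive = only one of those two conditions met; inactive = neither condition met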
Target sequence (Q9H3R0 2-372 limits assumed): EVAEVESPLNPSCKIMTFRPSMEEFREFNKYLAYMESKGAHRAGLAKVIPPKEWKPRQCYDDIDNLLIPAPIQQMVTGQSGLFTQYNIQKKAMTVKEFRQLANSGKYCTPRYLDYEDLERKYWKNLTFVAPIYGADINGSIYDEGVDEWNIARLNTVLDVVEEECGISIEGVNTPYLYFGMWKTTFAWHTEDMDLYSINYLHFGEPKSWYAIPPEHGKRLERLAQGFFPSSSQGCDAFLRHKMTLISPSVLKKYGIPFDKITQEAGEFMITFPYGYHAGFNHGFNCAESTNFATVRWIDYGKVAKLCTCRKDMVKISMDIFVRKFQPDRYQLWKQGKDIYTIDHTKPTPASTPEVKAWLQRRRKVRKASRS
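Material: GST-tagged GASC-1 (JMJD2C) catalytic fragment, aa 2-372 / Quantity: enzyme final amount 10 nM / Medium: HEPES buffer, pH 7.5, plus ascorbate / Doses: one test concentration per compound / Incubation: 30 min reaction, 60 min detection, RT / Measured by: LANCE TR-FRET / Read-out: inhibition from TR-FRET ratio decrease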
T cruzi growth-1: T. cruzi intracellular proliferation inhibitors, primary screen, cell-based, beta-gal Tulahuen parasites, NIH3T3 host, luminescence; 77,000 tested, 5.9% active; T. cruzi beta-gal in NIH3T3, GalScreen luminescence, 90 h; AID 624255, 2012; inhibition, % at 8.34 µM;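 active = mean inhibition above about 93%, with at least 55% of replicates each passing it, limit read from the data, passing the limit was not always enough; inconclusive = only one of those two conditions holds; inactive = neither condition holds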
IDH1 R132H inh: inhibitors of IDH1 R132H reductase, primary screen, biochemical, plate reader, single point | diaphorase/resazurin fluorescence, 60 min | inhibition, % at 10 µM | 70,000 tested, 0.18% active; in the data active = inhibition above about 34%; inconclusive = no clear call, values can overlap the other calls; inactive = below about 11%;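 also: 0% = DMSO and 100% = no enzyme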
T cruzi growth-2: T. cruzi intracellular proliferation inhibitors, confirmation, cell-based, NIH3T3 host, beta-gal parasite, luminescence, cherry-pick; AID 651739, 2012; shares compounds with T cruzi growth-1; inhibition, % at 8.35 µM; T. cruzi beta-gal in NIH3T3, GalScreen luminescence, 90 h; 5,600 tested, 72% active;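 active = mean replicate inhibition above about 95% and at least 55% of replicates individually reaching it, limit read from the data; inconclusive = only one of the two criteria is met; inactive = neither criterion is met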
T cruzi growth-3: inhibitors of intracellular T. cruzi replication, confirmation, NIH3T3 host cells, beta-gal parasites, cherry-pick, set 2; shares compounds with T cruzi growth-1; T. cruzi beta-gal in NIH3T3, GalScreen luminescence, 90 h; inhibition, % at 2.09 µM; 5,600 tested, 21% active;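 active = mean inhibition above about 95%, with at least 55% of replicates also reaching it, limit read from the data; inconclusive = meets just one of the two conditions; inactive = meets neither condition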;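 also: plate controls were neutral control median for no effect and positive control median for full effect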
NIH3T3 tox: cytotoxicity in mouse NIH/3T3 fibroblasts, confirmation, cytotoxicity control for T. cruzi proliferation inhibitor project, cell-based, cherry-pick, single point; shares compounds with T cruzi growth-1; NIH/3T3 viability, CellTiter-Glo ATP luminescence, 90 h; cytotoxicity (signal decrease), % at 8.35 µM; 5,600 tested, 14% active;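 active = mean signal decrease across replicates above about 35% based on untreated-well scatter, with enough replicates individually passing, limit read from the data; inconclusive = no rule stated though some were filed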;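 also: 0% = median of neutral control wells and 100% = median of positive control wells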
3T3 cytotox 2: NIH/3T3 fibroblast cytotoxicity, confirmation, cytotoxicity control, cell-based, cherry-pick, single point, set 2; inhibition, % at 24.9 µM; NIH/3T3 viability, CellTiter-Glo ATP luminescence, 90 h; shares compounds with T cruzi growth-1; 5,600 tested, 56% active;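 active = mean loss of cell viability signal at or above a set limit, and enough replicates individually reaching it; inconclusive = meets only the mean limit or only the replicate share; inactive = meets neither condition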;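 also: 0% = median of neutral control wells and 100% = median of positive control wells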
An asterisk follows results filed as active; ? = inconclusive; · = no result shown; ! = not confirmed by another sample.

SMILES	GASC1 inh	T cruzi growth-1	IDH1 R132H inh	T cruzi growth-2	T cruzi growth-3	NIH3T3 tox	3T3 cytotox 2
CCCC#Cc1ccc([C@H]2[C@@H](C#N)N(C(=O)C3CCCCC3)[C@H]2CO)cc1	-1.2	90.8	·	·	·	·	·
C[C@@H]1CN([C@@H](C)CO)C(=O)Cc2cc(NC(=O)c3ccncc3)ccc2O[C@@H]1CN(C)Cc1ccc(Oc2ccccc2)cc1	-0.1	100.4	·	·	·	·	·
Cc1cccc2c(C(=O)NCCc3ccc(S(N)(=O)=O)cc3)cc(-c3ccccc3Cl)nc12	·	·	0.5	·	·	·	·
COc1ccc(S(=O)(=O)N(C)C[C@@H]2Oc3ncc(/C=C/c4ccccc4)cc3C(=O)N([C@H](C)CO)C[C@H]2C)cc1	-3.9	·	-0.2	·	·	·	·
CC(C)N(Cc1nc(-c2ccccc2)no1)S(=O)(=O)c1ccccc1[N+](=O)[O-]	·	·	0.4	·	·	·	·
O=C(C[C@H]1C[C@H]2c3cc(NS(=O)(=O)c4ccc(F)cc4)ccc3O[C@H]2[C@@H](CO)O1)NCCc1ccccc1	0.6	·	1.0	·	·	·	·
N#C[C@@H]1[C@@H](c2ccccc2)[C@@H](CO)N1C(=O)C1CCCC1	-1.9	55.4	·	·	·	·	·
Cc1ccccc1-c1ccc2c(c1)O[C@@H](CN(C)C(=O)Nc1ccc(C(F)(F)F)cc1)[C@@H](C)CN([C@@H](C)CO)S2(=O)=O	0.9	91.8	-2.9	·	·	·	·
CCNC(=O)[C@@H]1[C@@H](CO)[C@@H]2Cn3c(cccc3=O)[C@H]1N2C(=O)Nc1cc(F)ccc1F	-2.4	·	·	·	·	·	·
COc1ccccc1-c1nnc(SCC(=O)c2ccc(NC(C)=O)cc2)o1	·	·	0.3	·	·	·	·
C[C@H](CO)N1C[C@H](C)[C@H](CN(C)S(=O)(=O)c2ccc(Cl)cc2)OCCCC[C@H](C)Oc2ccc(NC(=O)c3ccncc3)cc2C1=O	12.9	83.3	·	·	·	·	·
O=C(COc1ccc(Cl)cc1)Nc1ccc2nn(-c3ccc(F)cc3)nc2c1	·	·	-0.3	·	·	·	·
Cc1ccc(C(O)COC2=NCNc3cc(Cl)ccc32)cc1 (stereo unspecified)	·	·	-0.9	·	·	·	·
C[C@H]1CCCCO[C@@H](CN(C)C(=O)Nc2ccccc2)[C@@H](C)CN([C@@H](C)CO)C(=O)c2cc(NC(=O)Cc3ccccc3)ccc2O1	0.1	27.1	2.6	·	·	·	·
COc1ccc(S(=O)(=O)N(C)C[C@H]2Oc3ccc(NC(=O)Nc4ccc(C(F)(F)F)cc4)cc3C(=O)N([C@H](C)CO)C[C@H]2C)cc1	-2.8	?	0.1	102.9*	25.1	41.9*	50.7*
C[C@@H]1CN([C@H](C)CO)S(=O)(=O)c2ccc(C#CC3CC3)cc2O[C@@H]1CN(C)CC1CCOCC1	-1.9	47.6	0.1	·	·	·	·
Cc1ccccc1N(CC(=O)Nc1cccc2ccccc12)S(C)(=O)=O	·	·	0.0	·	·	·	·
C[C@H](CO)N1C[C@H](C)[C@@H](CN(C)Cc2ccc(C(F)(F)F)cc2)Oc2c(NC(=O)c3ccc(-c4nccs4)cc3)cccc2C1=O	-0.7	96.4	2.6	·	·	·	·
CC(C)CC#Cc1cnc2c(c1)C(=O)N([C@H](C)CO)C[C@@H](C)[C@H](CN(C)Cc1ccccc1F)O2	1.2	?	-0.7	106.2*	58.3	16.7	76.2*
Cc1ccc(S(=O)(=O)Nc2ccc3c(c2)C(=O)N([C@H](C)CO)C[C@@H](C)[C@H](CN(C)Cc2ccc4c(c2)OCO4)OCCCC[C@@H](C)O3)cc1	0.7	101.7*	·	108.5*	89.5	29.3	81.5*
O=C(CC1(O)C(=O)N(Cc2cccc3ccccc23)c2ccccc21)c1ccc(F)cc1 (stereo unspecified)	·	·	-0.7	·	·	·	·
CC(Sc1nc(-c2ccccc2)c(C#N)c(=O)[nH]1)C(=O)Nc1cccc(Cl)c1 (stereo unspecified)	·	·	1.3	·	·	·	·
CN1[C@H](C(=O)Nc2ccccc2)[C@@H](CO)[C@@H]2Cn3c(ccc(-c4ccccc4)c3=O)[C@@H]21	6.9	100.1*	·	59.4	-19.6	-0.9	?
Cc1cc(C(=O)Nc2cccc3c2O[C@@H](CN(C)Cc2ccc(C(=O)Nc4ccccc4N)cc2)[C@H](C)CN([C@H](C)CO)C3=O)n(C)n1	15.6	98.1	0.0	·	·	·	·
N#C[C@H]1[C@@H](c2ccc(C#Cc3cccc(F)c3)cc2)[C@H](CO)N1C(=O)C1CC1	-2.1	98.1*	·	99.5*	100.4*	39.3*	95.2*
SMILES	GASC1 inh	T cruzi growth-1	IDH1 R132H inh	T cruzi growth-2	T cruzi growth-3	NIH3T3 tox	3T3 cytotox 2
C[C@H](CO)N1C[C@H](C)[C@@H](CN(C)C(=O)C2CCOCC2)Oc2ncc(Br)cc2C1=O	0.4	-26.6	0.2	·	·	·	·
C[C@H](CO)N1C[C@H](C)[C@H](CN(C)Cc2ccc(C(=O)Nc3ccccc3N)cc2)Oc2c(NC(=O)c3cnccn3)cccc2C1=O	-0.5	·	-0.3	·	·	·	·
Cc1ccc(S(=O)(=O)N(C)C[C@@H]2Oc3cc(C#CC4CCCC4)ccc3S(=O)(=O)N([C@H](C)CO)C[C@@H]2C)cc1	0.2	124.7*	-0.1	89.3	102.9*	7.1	4.4
CC(C)NC(=O)N[C@@H]1CC[C@@H](CCNS(=O)(=O)c2ccc(Cl)cc2)O[C@@H]1CO	1.8	-23.2	0.1	·	·	·	·
CCCN(C)C[C@@H]1Oc2cc(C#Cc3ccccc3)ccc2S(=O)(=O)N([C@@H](C)CO)C[C@@H]1C	-5.3	111.5*	-1.1	112.6*	72.3	4.0	104.1*
CCOC(=O)COc1ccc(-c2nc3c([nH]2)c(=O)n(C)c(=O)n3C)cc1OC	·	·	0.3	·	·	·	·
COc1ccc(NC(=O)Nc2ccc3c(c2)C(=O)N([C@H](C)CO)C[C@H](C)[C@H](CN(C)S(=O)(=O)c2cccs2)OCCCC[C@H](C)O3)cc1	0.1	102.8*	1.9	107.3*	38.1	6.0	29.8*
